Measurements from publication PMC3329623 (The Biochemical journal, 2009).
Like-named read-outs stand apart in the source and are kept apart here. Bridge positions count the residues as written; N and C are the ends. Ends that are not written are not given here.

What was measured:
[1] = molecular target: zfα5(huW1-4)β1-1 blade swap integrin (human | zebrafish) (UniProt P08648); test: ELISA
[2] = molecular target: zfα5(EPEK)β1-1 loop swap integrin (B2-C2 loop KEDTPH to EKEPL) (zebrafish); test: ELISA
[3] = molecular target: zebrafish α5β1-1-Fc recombinant soluble integrin (zebrafish); test: ELISA
[4] = molecular target: triple loop swap zfα5β1-1 integrin (KEDTPH to EKEPL, RGRK to SWAA and RKEIRF to ASSIY) (zebrafish); test: ELISA
[5] = molecular target: zfα5β1-1(D225A) (zebrafish); test: ELISA
[6] = molecular target: zfα5(ASSIY)β1-1 loop swap integrin (D4-A4 loop RKEIRF to ASSIY) (zebrafish); test: ELISA
[7] = molecular target: zfα5β1-1(Y204A) (zebrafish); test: ELISA
[8] = molecular target: zfα5β1-1(L206A) (zebrafish); test: ELISA
[9] = molecular target: zfα5(SWAA)β1-1 loop swap integrin (D3-A3 loop RGRK to SWAA) (zebrafish); test: ELISA
[10] = tested on: huα5β1-1, huα5β1-2 and huα5huβ1; test: inhibition of 50K binding to human α5 integrins; set-up: species or system human α5 / zebrafish or human β1; conditions: 1 mM Mn2+
Summary of the method: (§1)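 Receptors were Fc-fused α5β1 headpiece integrins expressed transiently in CHO-L761h cells and captured from supernatant on goat anti-human Fc. Binding of the biotinylated fibronectin fragment (2–3 nM) was run with 1 mM Mn2+ at room temperature. Peptide inhibitor was tested at 0.1–100 μg/ml and small-molecule inhibitor at 0.1–300 nM, both serially diluted. BSA-well background was subtracted; four replicate wells; at least three experiments.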

[11] = tested on: zfα5β1-1, zfα5β1-2 and zfα5huβ1; test: inhibition of 70K binding to zebrafish α5 integrins; conditions: specificity control / antagonist test; 1 mM Mn2+
Summary of the method: as §1

[12] = tested on: α5β1; conditions: cited from earlier work; for affinity for α5β1: phage display peptides
[13] = tested on: huα5β1-1; test: inhibition of 50K binding to huα5β1-1; set-up: species or system human α5 / zebrafish β1-1; conditions: control experiments
[14] = molecular target: Triple swap (Danio rerio, UniProt A0ACM8Q6M2+Q3YAA1, K151E/E152K/D153E/DEL154/H156L/R184S/G185W/R186A/K187A/R250A/K251S/E252S/DEL254/F255Y/S520N); test: Solid-phase inhibition of biotinylated 70K zebrafish fibronectin-1 fragment; format: biochemical; conditions: read-out: Apparent KI values (nM), JSM6427, 70K; SD, n = 3
Summary of the method: (§2)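 Fc-fused soluble integrin (full α5 ectodomain plus β1 headpiece: PSI, hybrid, βI) from CHO-L761h supernatants 6 days after transient co-transfection, captured on anti-human Fc. Biotinylated fibronectin fragment (E. coli-made human 3Fn6-10 or FLAG-purified zebrafish 70K from 293-EBNA cells) at 2–3 nM, 1 mM Mn2+, room temperature. Inhibitor 0.1–300 nM, serially diluted. Four replicate wells, BSA background subtracted. Curves fitted by simulated annealing. KI = IC50/(1+[ligand]/KD).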

[15] = molecular target: huα5β1-1 (UniProt P08648+Q3YAA1); test: Solid-phase inhibition of biotinylated 50K human fibronectin fragment; format: biochemical; conditions: read-out: Apparent KI values (nM), JSM6427, 50K; SD, n = 3
Summary of the method: as §2

[16] = molecular target: T1, zfα5(SWAA)β1-1 (Danio rerio, UniProt A0ACM8Q6M2+Q3YAA1, R184S/G185W/R186A/K187A/S520N); test: Solid-phase inhibition of biotinylated 70K zebrafish fibronectin-1 fragment; format: biochemical; conditions: read-out: Apparent KI values (nM), JSM6427, 70K; SD, n = 3
Summary of the method: as §2

[17] = molecular target: zfα5(SGAA)β1-1 (Danio rerio, UniProt A0ACM8Q6M2+Q3YAA1, R184S/R186A/K187A/S520N); format: biochemical; conditions: read-out: apparent KI values for JSM6427 (Figure 6 legend); SD, n = 3
Summary of the method: as §2

[18] = molecular target: T1, zfα5(SWAA)β1-1; format: biochemical; conditions: read-out: apparent KI values for JSM6427 (Figure 6 legend); SD, n = 3
Summary of the method: as §2

[19] = tested on: human α5 with Tyr-208 (equivalent of Tyr-204) mutated to alanine; conditions: cited from earlier work
[20] = tested on: human α5 with Ile-210 (equivalent of Leu-206) mutated to alanine; conditions: cited from earlier work
[21] = molecular target: zfα5(huW1-4)β1-1 blade swap integrin (human | zebrafish) (UniProt P08648); test: ELISA; remark: listed apart in the source
[22] = molecular target: triple loop swap zfα5β1-1 integrin (KEDTPH to EKEPL, RGRK to SWAA and RKEIRF to ASSIY) (zebrafish); test: ELISA; remark: listed apart in the source
[23] = molecular target: zfα5(SWAA)β1-1 loop swap integrin (D3-A3 loop RGRK to SWAA) (zebrafish); test: ELISA; remark: listed apart in the source
[24] = molecular target: human α5 / zebrafish β1-1-Fc recombinant soluble integrin (human | zebrafish, UniProt P08648;Q3YAA1); test: ELISA

## 50 kDa cell binding domain of human fibronectin (3Fn6-10) (domain or fragment)
[1]
  Kd: 1.3 nM

## 70 kDa cell binding fragment of zebrafish fibronectin-1 (3Fn6-10 including the EIIIB domain) (domain or fragment)
[2]
  Kd: 4.6 nM
[1]
  Kd: 14 nM
[3]
  fold higher affinity than for zfα5β1-2: 3 fold
[4]
  Kd: 5.8 nM
[5]
  Kd: 42 nM
[6]
  Kd: 8.3 nM
[7]
  Kd: 79 nM
[8]
  Kd: 106 nM
[9]
  Kd: 1.7 nM

## O=C(O)CN(CCN(CC(=O)O)CC(=O)O)CC(=O)O [EDTA]
[10]
  inhibition of 50K binding to human α5 integrins: fully inhibited
[11]
  inhibition of 70K binding to zebrafish α5 integrins: could be inhibited

## CRGDGFC (disulfide 1-7 (inferred)) [CRGDGFC]
[12]
  affinity for α5β1: high affinity

## CRGDGWC (disulfide 1-7 (inferred)) [CRGDGWC]
[12]
  affinity for α5β1: high affinity

## GACRRETADACGA (disulfide 3-11 (inferred))
[13]
  inhibition of 50K binding to huα5β1-1: ineffective

## GCRGDSPCG (disulfide 2-8 (inferred)) [cyclic RGD peptide]
[10]
  inhibition of 50K binding to human α5 integrins: fully inhibited
[11]
  inhibition of 70K binding to zebrafish α5 integrins: could be inhibited

## JSM6427
[14]
  Ki: 1.21 ± 0.04 nM
[15]
  Ki: 0.65 ± 0.15 nM
[16]
  Ki: 7.2 ± 2.4 nM
[17]
  Ki: 25 nM
[18]
  Ki: 4.2 nM

## RGDGW
[12]; Trp-157 in the D3-A3 loop involved
  specificity/selectivity for human α5β1: human α5β1-specific and α5β1-selective

## fibronectin
[19]
  reduction of affinity of fibronectin binding, human α5 Tyr mutated to alanine: 5 fold
[20]
  reduction of affinity of fibronectin binding, human α5 Ile mutated to alanine: 200 fold

B1: cyclic peptide … (peptide)
peptide: GACRRETAWACGA
modifications: disulfide 3-11 (inferred)
[21]
  Ki: 31 nM
[22]
  Ki: 76 nM
[23]
  Ki: 126 nM

B2: cyclic peptide GACRRETAWACGA (peptide)
peptide: GACRRETAWACGA
modifications: disulfide 3-11 (inferred)
[24]
  Ki: 47 nM
